From PubChem BioAssay
Sampled rows, rich in hits. Any-hit rate of the full collection: about 11%.
WT yeast gro inh = growth inhibition of WT yeast, mitochondrial fusion screen; mitochondrial fusion phenotypic screen, WT strain; inhibition, % at 10 µM; 190,000 compounds, 2.1% hits; in the data active = inhibition above about 58%; tested in S. cerevisiae
Diaphorase inh = inhibits diaphorase or chemically oxidizes, flagging diaphorase assay artifacts; inhibition, % at 20 µM; 190,000 compounds, 0.69% hits; diaphorase resazurin-to-resorufin fluorescence, NADH, 16 min; bacterial (C. kluyveri) enzyme, not human;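 active = primary screen inhibition at 20 µM above a set limit, cut at about 50% in these data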;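 also: plate controls were DMSO with full reaction for no effect and wells lacking NADH for full effect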
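controls = No-NADH positive control and DMSO neutral control | system = Clostridium kluyveri diaphorase enzyme | timing = reaction incubation of 16 min at room temperature | signal = resorufin fluorescence 544/590 nm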
Diaphorase act = diaphorase activation or chemical reduction counter-screen. Diaphorase/resazurin coupled assay, resorufin fluorescence, 16 min; active compounds read high; 1 = vehicle wells, 0 = NADH-free wells. activation factor at 20 µM. 190,000 compounds, 0.005% hits. AID 1229;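 active = diaphorase activity raised at least twofold by the compound at 20 µM; inactive = activation factor below 2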
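Assay system: Purified diaphorase enzyme from Clostridium kluyveri | Amount: Enzyme 0.07 U/mL final | Dosing: Compound 20 µM once, DMSO 1% | Timing: 16 min reaction at room temperature | Detection: Fluorescence, excitation 544 nm and emission 590 nm | Evaluation: Higher resorufin formation from activation or reduction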
G6PDH CS = counter-screen for G6PDH assay hits: L. mesenteroides G6PDH inhibition; Purified L. mesenteroides G6PDH, diaphorase/resazurin coupled fluorescence, 45 min; inhibition, % at 5 µM; 200,000 compounds, 0.12% hits; AID 1020
Lmaj promast = Leishmania major promastigote growth inhibition. Leishmania major promastigotes, resazurin fluorescence viability. inhibition, % at 10 µM. 200,000 compounds, 9% hits. AID 1063;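 also: promastigotes grown with compound for 44 hours at 28 °C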
Active calls of the source: *. Rule as the data show it, unless noted: active = inhibition above about 50%; inactive = the rest.

O=C(CCC(=O)N1CCN(S(=O)(=O)c2ccc3ccccc3c2)CC1)Nc1cc(Cl)cc(Cl)c1 was read as WT yeast gro inh -8, Diaphorase inh 4, Diaphorase act 1, G6PDH CS -1 and Lmaj promast 63*.
For COc1cc(/C=C/C(=O)c2ccc(NS(=O)(=O)c3ccc(C)cc3)cc2)ccc1OC(F)F the results were WT yeast gro inh -22, Diaphorase inh 12, Diaphorase act 0.9, G6PDH CS 22 and Lmaj promast 98*.
CCCCNS(=O)(=O)c1ccc(NC(=O)C(Sc2ccccc2)c2ccccc2)cc1 (centres undefined) was read as WT yeast gro inh 17, Diaphorase inh 19, Diaphorase act 0.8, G6PDH CS -12 and Lmaj promast 79*.
For Cc1c(Cl)cnc(NC(=O)COC(=O)Cc2coc3ccc4ccccc4c23)c1Cl the results were WT yeast gro inh -7, Diaphorase inh 25, Diaphorase act 0.7, G6PDH CS -26 and Lmaj promast -3.
O=C(NNc1nc(-c2ccc(Cl)cc2)cs1)c1ccco1 was read as WT yeast gro inh 13, Diaphorase inh 6, Diaphorase act 0.9, G6PDH CS 16 and Lmaj promast 58*.
Screening O=C1NC(Cc2c[nH]c3ccccc23)C(=O)N1CCOc1ccccc1 (centres undefined) returned WT yeast gro inh -5, Diaphorase inh 19, Diaphorase act 0.8, G6PDH CS -16 and Lmaj promast 96*.
Screening O=C(Cc1ccc([N+](=O)[O-])cc1)N1CCCc2ccccc21 returned WT yeast gro inh 18, Diaphorase inh 6, Diaphorase act 0.9, G6PDH CS 4 and Lmaj promast 13.
COc1ccc2nc(N/C(N)=N/C(=S)Nc3cccc(C)c3)nc(C)c2c1 was read as WT yeast gro inh 27, Diaphorase inh 2, Diaphorase act 1, G6PDH CS 7 and Lmaj promast -3.
Screening COc1ccc(OC)c(S(=O)(=O)NC(C)(C)C)c1 returned WT yeast gro inh 3, Diaphorase inh 7, Diaphorase act 0.9, G6PDH CS 1 and Lmaj promast -3.
Screening Cc1cccc(NC(=S)NN2CCN(C)CC2)c1 returned WT yeast gro inh 24, Diaphorase inh -3, Diaphorase act 1, G6PDH CS 15 and Lmaj promast 2.
Screening O=C(/C=C/c1ccc(Cl)cc1Cl)Nc1ccncc1 returned WT yeast gro inh 40, Diaphorase inh 7, Diaphorase act 0.9, G6PDH CS 11 and Lmaj promast 95*.
Screening S=C(NC1CCCCC1)NC1CC2CCC(C1)N2Cc1ccccc1 (centres undefined) returned WT yeast gro inh 6, G6PDH CS 17 and Lmaj promast 90*.
COc1ccccc1N1CCN(CC(=O)Nc2ccc(CN3CCCCC3)cc2)CC1 was read as WT yeast gro inh -10, Diaphorase inh 17, Diaphorase act 0.8, G6PDH CS 1 and Lmaj promast 64*.
COc1cc(/C=N/NC(=O)CN2CCCCC2)ccc1OCc1ccccc1 was read as WT yeast gro inh -2, Diaphorase inh 3, Diaphorase act 1, G6PDH CS -4 and Lmaj promast 95*.
Cc1ccc(S(=O)(=O)Nc2ccc(C(N)=O)cc2)cc1[N+](=O)[O-] was read as WT yeast gro inh 2, Diaphorase inh 0, Diaphorase act 1, G6PDH CS 10 and Lmaj promast -10.
Screening Cc1occc1-c1nnc(SCC(=O)Nc2nc3ccccc3s2)o1 returned WT yeast gro inh -18, Diaphorase inh 5, Diaphorase act 1, G6PDH CS -4 and Lmaj promast -2.
Screening Cc1ccc(S(=O)(=O)N2CCN(Cc3ccccc3)CC2)c(C)c1N(C)S(=O)(=O)c1ccccc1 returned WT yeast gro inh 10, Diaphorase inh 2, Diaphorase act 1, G6PDH CS -4 and Lmaj promast 9.
Screening O=C(Nc1ccccc1)Nc1ccc(C(=O)N2CCCC2)cc1 returned WT yeast gro inh 62*, Diaphorase inh 5, Diaphorase act 0.9, G6PDH CS -3 and Lmaj promast -3.
For COc1cccc(OCCCCN2CC(C)OC(C)C2)c1 (centres undefined) the results were WT yeast gro inh -7, Diaphorase inh 12, Diaphorase act 0.9, G6PDH CS 5 and Lmaj promast 93*.
Cc1cc(C)c2c(N)c(C(=O)NC3CCCC3)sc2n1 was read as WT yeast gro inh -12, Diaphorase inh 12, Diaphorase act 0.9, G6PDH CS 5 and Lmaj promast 22.
